The target in this test is Signal transducer and activator of transcription 3 (Homo sapiens, UniProt P40763). The experiment in a line: Inhibition of IFN gamma-induced STAT3 (unknown origin) activation in HeLa-STAT3-Luc cells after 6 hrs by luciferase reporter gene assay. In short, it runs like this: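 HeLa-STAT3-Luc reporter cells (15 × 10⁴ cells/mL, DMEM with 10% FBS, 37 °C, 5% CO2) were preincubated with the compounds at rising concentrations, then stimulated with IFNγ for 6 h. Lysate luciferase is expressed as percent inhibition, with IFNγ-induced activity set as 100%.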
Chain of Signal transducer and activator of transcription 3 (P40763 whole entry): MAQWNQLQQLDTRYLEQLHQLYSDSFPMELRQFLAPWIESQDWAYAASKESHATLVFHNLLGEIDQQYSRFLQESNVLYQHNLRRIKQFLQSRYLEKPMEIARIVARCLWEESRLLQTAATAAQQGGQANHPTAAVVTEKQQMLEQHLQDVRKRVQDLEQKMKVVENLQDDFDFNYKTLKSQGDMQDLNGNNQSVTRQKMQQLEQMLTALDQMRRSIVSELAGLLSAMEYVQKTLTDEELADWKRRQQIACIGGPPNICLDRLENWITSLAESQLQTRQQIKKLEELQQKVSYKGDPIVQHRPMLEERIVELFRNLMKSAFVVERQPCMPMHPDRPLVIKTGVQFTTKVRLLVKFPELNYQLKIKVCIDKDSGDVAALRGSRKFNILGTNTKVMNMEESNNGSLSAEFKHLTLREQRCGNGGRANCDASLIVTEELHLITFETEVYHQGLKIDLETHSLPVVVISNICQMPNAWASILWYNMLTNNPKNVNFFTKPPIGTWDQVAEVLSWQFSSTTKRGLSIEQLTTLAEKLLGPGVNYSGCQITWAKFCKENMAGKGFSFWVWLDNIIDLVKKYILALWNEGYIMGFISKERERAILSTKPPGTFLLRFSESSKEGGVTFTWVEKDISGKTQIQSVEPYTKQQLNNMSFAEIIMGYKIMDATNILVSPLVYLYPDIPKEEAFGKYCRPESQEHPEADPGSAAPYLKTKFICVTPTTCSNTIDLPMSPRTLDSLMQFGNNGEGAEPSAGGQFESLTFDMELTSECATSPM

pIC50: −log10 of the molar value.

`CC(C)=CC(=O)C[C@H](C)c1ccc(C)cc1` [(+)-(S)-ar-turmerone] had a pIC50 of 4.85.

The record behind these values is BindingDB's records for doi:10.1021/acs.jnatprod.5b00637 (University of Eastern Piedmont, 2016).
